Reference: article PMC5485308 (Molecular Metabolism, 2017)
Ends that are not written are not given here.

T1: Elastase 2A (CEL2A) (Homo sapiens, UniProt P08217)
T1 sequence (P08217 29-269): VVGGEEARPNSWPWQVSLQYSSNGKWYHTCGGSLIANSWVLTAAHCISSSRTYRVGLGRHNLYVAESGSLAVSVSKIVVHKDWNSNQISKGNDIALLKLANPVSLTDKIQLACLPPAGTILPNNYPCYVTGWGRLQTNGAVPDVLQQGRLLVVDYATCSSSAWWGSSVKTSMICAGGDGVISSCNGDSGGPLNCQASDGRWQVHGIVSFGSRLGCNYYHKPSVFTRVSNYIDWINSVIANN

T2: carboxypeptidase A1 (CBPA1) (Homo sapiens, UniProt P15085)
T2 sequence (P15085 111-419): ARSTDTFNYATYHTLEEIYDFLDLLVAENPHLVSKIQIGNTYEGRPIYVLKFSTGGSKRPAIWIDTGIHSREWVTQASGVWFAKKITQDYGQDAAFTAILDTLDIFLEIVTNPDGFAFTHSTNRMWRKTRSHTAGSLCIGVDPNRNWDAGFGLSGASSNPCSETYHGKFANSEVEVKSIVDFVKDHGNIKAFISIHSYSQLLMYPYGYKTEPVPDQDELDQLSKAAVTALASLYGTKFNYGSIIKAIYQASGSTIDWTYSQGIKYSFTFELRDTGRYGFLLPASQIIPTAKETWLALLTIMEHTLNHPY

T3: Elastase 3B (CEL3B) (Homo sapiens, UniProt P08861)
T3 sequence (P08861 29-270): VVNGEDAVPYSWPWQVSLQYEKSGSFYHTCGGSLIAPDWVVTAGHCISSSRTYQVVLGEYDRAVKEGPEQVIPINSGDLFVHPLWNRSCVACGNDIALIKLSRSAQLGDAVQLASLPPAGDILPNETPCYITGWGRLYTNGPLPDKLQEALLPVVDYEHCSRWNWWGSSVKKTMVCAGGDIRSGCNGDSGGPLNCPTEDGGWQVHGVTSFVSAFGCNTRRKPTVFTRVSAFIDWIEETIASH

B1: recombinant mouse chymotrypsin-like elastase family member 3B: commercial protease (3.4.21.70) from MyBioSource (protein, UniProt Q9CQ52 28-269, looked up)
Chymotrypsin-like elastase …: VVNGEEAVPHSWPWQVSLQYEKDGSFHHTCGGSLITPDWVLTAGHCISTSRTYQVVLGEHERGVEEGQEQVIPINAGDLFVHPKWNSMCVSCGNDIALVKLSRSAQLGDAVQLACLPPAGEILPNGAPCYISGWGRLSTNGPLPDKLQQALLPVVDYEHCSRWNWWGLSVKTTMVCAGGDIQSGCNGDSGGPLNCPADNGTWQVHGVTSFVSSLGCNTLRKPTVFTRVSAFIDWIEETIANN
B2: recombinant bovine chymotrypsin-like elastase family member 2A: commercial protease (3.4.21.71) from MyBioSource (protein, UniProt Q29461 29-269, looked up)
Chymotrypsin-like elastase …: VVGGEDARPNSWPWQVSLQYSSSGQWRHTCGGSLIEQNWVLTAAHCISSSRTYRVVVGRQSLSTVESGSLTIAVSKSVIHEKWNSNQLAQGNDIALLKLASSVPLTDKIQLGCLPAAGTILPNNYVCYVTGWGRLQSNGALPDILQQGKLLVVDYATCSNPSWWGSTVKTNMICAGGDGVTSSCNGDSGGPLNCQAANRQWQVHGIVSFGSSLGCNYYRKPSVFTRVSNYNDWISSVIENN
B3: recombinant rat carboxypeptidase A1: commercial protease (3.4.17.1) from MyBioSource (protein, UniProt P00731 111-419, looked up)
Carboxypeptidase A1: ALSTDSFNYATYHTLDEIYEFMDLLVAEHPQLVSKIQIGNTFEGRPIHVLKFSTGGTNRPAIWIDTGIHSREWVTQASGVWFAKKITKDYGQDPTFTAVLDNMDIFLEIVTNPDGFAYTHKTNRMWRKTRSHTQGSLCVGVDPNRNWDAGFGMAGASSNPCSETYRGKFPNSEVEVKSIVDFVTSHGNIKAFISIHSYSQLLLYPYGYTSEPAPDQAELDQLAKSAVTALTSLHGTKFKYGSIIDTIYQASGSTIDWTYSQGIKYSFTFELRDTGLRGFLLPASQIIPTAEETWLALLTIMDHTVKHPY

Columns and labels:
[1] = Peptide hydrolysis by fecal protein extracts of celiac disease; type: in vitro ADME, human; details: for extent of degradation by CD fecal samples, 24 h: fecal extracts of CD patients, 24-h incubation (not shown)
Procedure, shortened: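 Stools from treated celiac patients (Marsh III at diagnosis, gluten-free diet, no antibiotics for a month) were stored at −80 °C. They were homogenized in 10 mM Tris-HCl pH 7.5, and the 35–65% ammonium sulfate fraction was desalted. Extract (3.4 µL of 0.8 mg/mL) plus peptide (4.7 µL of 60 µM) in PBS pH 7.3 ran 60 min or 24 h at 37 °C. Read-out: C18 RP-HPLC, UV 215 nm.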

Elastase 2A (CEL2A) = target: T1, Elastase 2A (CEL2A); test: 33-mer, 19-mer and 13-mer hydrolysis by purified human fecal elastase 2A; type: in vitro ADME; details: for extent of degradation by CEL2A: PBS pH 7.3, 37 °C, 60 min, RP-HPLC UV 215 nm
Procedure, shortened: (§1)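 Purified human fecal enzyme (3.4 µL of 0.8 mg/mL) was incubated with 33-, 19- or 13-mer gliadin peptide (4.7 µL of 60 µM) in PBS pH 7.3 (40 µL total) at 37 °C for 60 min (also 24 h). Reactions were stopped by boiling for 10 min, then filtered. Read-out: C18 RP-HPLC, 0.1% TFA water-to-acetonitrile gradient over 20 min, UV 215 nm. Controls: enzyme boiled 15 min; peptide alone.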

[2] = target: T2, carboxypeptidase A1 (CBPA1); type: in vitro ADME; details: for extent of degradation by CBPA1: purified CBPA1, PBS pH 7.3, 37 °C, 60 min, RP-HPLC UV 215 nm
Procedure, shortened: as §1

CEL2A, CBPA1, and CEL3B = test: 33-mer hydrolysis with CEL2A, CBPA1 and CEL3B added together; type: in vitro ADME, human; details: CBPA1 and CEL3B added simultaneously or sequentially, 60 min (not shown)
Elastase 3B (CEL3B) = target: T3, Elastase 3B (CEL3B); test: 33-mer, 19-mer and 13-mer hydrolysis by purified human fecal elastase 3B; type: in vitro ADME
Procedure, shortened: as §1

gluten and gliadin = test: Glutenase and gliadinase activity of commercial proteases; type: biochemical; details: bioassay on MCG-1 gluten agar plates and gliadin zymography
[3] = 37 °C, 24-h incubation (not shown)

Row | Molecule | extent of degradation by CD fecal samples, 24 h [1] | extent of degradation by CEL2A (Elastase 2A (CEL2A)) | extent of degradation by CBPA1 [2] | hydrolytic activity against gluten and gliadin (gluten and gliadin) | also measured
1 | LGQQQPFPPQQPY [13-mer] | completely degraded | fully degraded | fully degraded | – | –
2 | LGQQQPFPPQQPYPQPQPF [19-mer] | completely degraded | fully degraded | fully degraded | – | –
3 | LQLQPFPQPQLPYPQPQLPYPQPQLPYPQPQPF [33-mer] | incomplete | not completely degraded | not completely degraded | – | degradation in CD patients relative to NCD samples (higher by) ([1]; fecal extracts of CD patients versus NCD volunteers, 37 °C, 60 min, HPLC): 37%; extent of degradation by CEL2A after 24 h (Elastase 2A (CEL2A); [3]): not completely degraded; change of degradation when all 3 enzymes are added (CEL2A, CBPA1, and CEL3B): did not increase; extent of degradation by CBPA1 after 24 h ([2]; purified CBPA1, 37 °C, 24-h incubation (not shown)): not completely degraded; extent of degradation by CEL3B after 24 h (Elastase 3B (CEL3B); [3]): not completely degraded; extent of degradation by CEL3B (Elastase 3B (CEL3B); PBS pH 7.3, 37 °C, 60 min, RP-HPLC UV 215 nm): not completely degraded
4 | porcine elastase: commercial protease (3.4.21.36) from Sigma | – | – | – | showed hydrolytic activity | –
5 | B1 | – | – | – | showed hydrolytic activity | –
6 | B2 | – | – | – | showed hydrolytic activity | –
7 | B3 | – | – | – | showed hydrolytic activity | –
